Measured values from ChEMBL document CHEMBL2406939, “Structure, synthesis, and biological activity of a C-20 bisacetylenic alcohol from a marine sponge Callyspongia sp” (J Nat Prod, 2013).
Calls of active or inactive are those of the source. The calls are words filed in the database; no cut-off is given here.

What was measured:
[1] = Antiproliferative activity against temperature-sensitive rat lymphatic endothelial cells assessed as cell viability at 10 uM after 48 hrs by MTS assay; assay type: functional; conditions: read-out: Activity
Procedure, shortened: (§1)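 TR-LE cells kept on type I collagen-coated dishes in HuMedia-EB2/EG + 10% FBS at permissive 33 °C. Seeded at 8 × 10^3 cells/well in DMEM + 10% FBS on collagen I-coated plates. Allowed 3 h to adhere, then exposed to compounds (final 0.1–100 μM) for 48 h. Viability by MTS assay. Final DMSO ≤0.5% (v/v).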

Endothelial cell = test: Antiproliferative activity against temperature-sensitive rat lymphatic endothelial cells assessed as cell viability at 100 uM after 48 hrs by MTS assay; assay type: functional, cell-based; procedure, shortened: as §1
HeLa = test: Antiproliferative activity against human HeLa cells after 48 hrs by MTS assay; assay type: functional, cell-based
Procedure, shortened: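 HeLa cells grown in EMEM + 10% FBS at 37 °C, 5% CO2. Seeded at 3 × 10^3 cells/well in EMEM + 10% FBS, incubated 24 h, then exposed to compounds for 48 h. Viability read by MTS assay. Final DMSO ≤0.5% (v/v). IC50 from viability.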

[2] = Antiproliferative activity against temperature-sensitive rat lymphatic endothelial cells after 48 hrs by MTS assay; conditions: Endothelial cell

Structure (SMILES) | Activity (Endothelial cell) | IC50 (HeLa) | also measured
C#CC(=O)/C=C/CCCCCCCCCC/C=C/C(O)C#C (stereo unspecified) |  |  | viability at 10 µM [1]: 78%
C#CC(=O)/C=C/CCCCCC | inactive |  | 
C#CC(O)/C=C/CCCCCC (stereo unspecified) | inactive |  | 
CC(=O)O[C@H]1C(=O)[C@@]2(C)[C@H]([C@H](OC(=O)c3ccccc3)[C@]3(O)C[C@H](OC(=O)[C@H](O)[C@@H](NC(=O)c4ccccc4)c4ccccc4)C(C)=C1C3(C)C)[C@]1(OC(C)=O)CO[C@@H]1C[C@@H]2O [PACLITAXEL] |  | 1.7 nM | 
CC[C@]1(O)C[C@H]2CN(CCc3c([nH]c4ccccc34)[C@@](C(=O)OC)(c3cc4c(cc3OC)N(C=O)[C@H]3[C@@](O)(C(=O)OC)[C@H](OC(C)=O)[C@]5(CC)C=CCN6CC[C@]43[C@@H]65)C2)C1 [VINCRISTINE] |  | 4.3 nM | IC50 [2]: 80 nM
